From PubChem BioAssay
DNMT1 block – inhibitors of human DNMT1 | P26358 | DNMT1 molecular beacon, Hinp1I cleavage, fluorescence | inhibition (reported as % activation of signal), % at 10 µM | 360,000 compounds, 0.83% hits; in the data active means inhibition above about 50%
STEP block – inhibitors of human striatal-enriched phosphatase STEP; P54829; recombinant STEP, OMFP fluorogenic substrate, fluorescence; inhibition, % at 20 µM; 360,000 compounds, 0.25% hits;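 active means inhibition at 20 µM, scaled per plate between control wells, above about 37%, limit read from the data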;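 further: 0% = DMSO with enzyme and substrate and 100% = substrate only without enzyme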
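Assay system: isolated STEP enzyme. Buffer or medium: pH 6.0 Bis-Tris with DTT and Tween 20. Also added: fluorogenic phosphatase substrate OMFP at 25 µM final. Dosing: 20 µM, 1% DMSO. Timing: 20 min reaction, room temperature, in the dark. Measured by: fluorescence intensity, excitation 480 nm, emission 540 nm. Evaluation: normalized % inhibition.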
Scp1 inh – Scp-1 (human) phosphatase inhibition; inhibition, % at 20 µM; AID 493091; Recombinant Scp1, phosphopeptide, malachite green phosphate absorbance; 340,000 compounds, 0.88% hits; Q9GZU7;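 active means inhibition above about 50% at 20 µM, limit read from the data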;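 further: plate controls were DMSO wells with enzyme for no effect and wells lacking enzyme for full effect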
Target sequence (Q9GZU7 76-261 limits assumed): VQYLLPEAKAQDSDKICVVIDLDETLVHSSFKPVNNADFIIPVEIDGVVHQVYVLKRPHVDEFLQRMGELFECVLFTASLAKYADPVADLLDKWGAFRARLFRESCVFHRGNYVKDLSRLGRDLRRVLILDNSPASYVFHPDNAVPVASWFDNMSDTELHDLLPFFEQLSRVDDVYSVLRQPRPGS
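System: SCP-1 catalytic domain; Reagent: Phospho 17-mer peptide substrate; Doses: one concentration, 20 µM, with 1.0% DMSO; Incubation: 45 min room-temperature reaction, 5 min colour, 30 min stabiliser; Signal: Phosphate-binding colour reagent, absorbance read at 630 nm.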
LMPTP block – blocks human LMPTP phosphatase; recombinant LMPTP-A, OMFP fluorogenic substrate, fluorescence intensity; inhibition, % at 20 µM; 360,000 compounds, 0.22% hits; AID 651560;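 active means compounds that cut the enzyme signal by at least half of the control window in the single-dose screen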;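 further: plate controls were DMSO wells with enzyme plus substrate for no effect and substrate without enzyme for full effect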
Target sequence (P24666 whole entry, looked up): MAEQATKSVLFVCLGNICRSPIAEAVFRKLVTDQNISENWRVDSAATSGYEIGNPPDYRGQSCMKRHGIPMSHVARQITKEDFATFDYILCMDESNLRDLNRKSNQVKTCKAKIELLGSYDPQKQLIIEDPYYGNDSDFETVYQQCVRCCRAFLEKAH
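Buffer or medium: Bis-Tris pH 6.0, DTT, detergent; Assay system: LMPTP-A enzyme; Quantity: 0.625 nM enzyme; Detection: endpoint fluorescence intensity; Times: 50 min dark incubation at room temperature; Controls: substrate-only low control, DMSO enzyme-plus-substrate high control; Doses: single 20 µM dose; Read-out: percent inhibition versus substrate-only and uninhibited controls; Reagent: 400 µM OMFP.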
SUMO1 PPI mod – modulators of human SUMO1-mediated protein-protein interactions | inhibition, % at 20 µM | 360,000 compounds, 0.33% hits | SUMO1 binding to a labelled peptide, TR-FRET, 1 h | AID 602429 | P63165; in the data active means inhibition above about 37%
Target sequence (P63165 whole entry, looked up): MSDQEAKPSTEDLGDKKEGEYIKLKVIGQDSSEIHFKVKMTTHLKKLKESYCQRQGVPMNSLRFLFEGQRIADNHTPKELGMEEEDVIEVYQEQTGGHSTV
Starred values were filed as active, the others as inactive. An excerpt weighted towards active compounds, which were near 1.7% of everything screened.

What do the screens show for `CSc1ccccc1NC(=O)CN(C)C(=O)COc1cccc2cccnc12`?
DNMT1 block: -10; STEP block: 4; Scp1 inh: -8; LMPTP block: 2; SUMO1 PPI mod: -10

How did COc1ccc(/C=N/NC(=O)c2cc(O)c(O)c(O)c2)cc1Cn1cc([N+](=O)[O-])cn1 do in these assays?
DNMT1 block: 22; STEP block: 5; Scp1 inh: 83*; LMPTP block: 62*; SUMO1 PPI mod: 8

How did CC1Cc2cc(S(=O)(=O)N3CCN(c4ccccc4F)CC3)ccc2N1C(=O)C1CC1 (stereo not drawn) do in these assays?
DNMT1 block: -7; STEP block: 0; Scp1 inh: -8; LMPTP block: 2; SUMO1 PPI mod: -2

What do the screens show for `Cc1ccc(OCC(=O)NNC(=O)C2CSC3(C)CCC(=O)N23)cc1` (stereo not drawn)?
DNMT1 block: -1; STEP block: -3; Scp1 inh: -2; LMPTP block: 0; SUMO1 PPI mod: 11

How did CN(C)CCNc1cccc2sc3ccc(O)cc3c(=O)c12 do in these assays?
DNMT1 block: 56*; STEP block: 1; LMPTP block: 1; SUMO1 PPI mod: -37

What do the screens show for `CCc1ccc(C=C2SC(=S)N(CCCC(=O)Nc3ccc(C(=O)O)cc3)C2=O)cc1`?
DNMT1 block: 2; STEP block: 1; LMPTP block: 59*; SUMO1 PPI mod: -13

What do the screens show for `COc1ccc(C(=O)N/N=C/c2ccc(OC)c(COc3ccccc3)c2)cc1`?
DNMT1 block: -4; STEP block: 2; Scp1 inh: 0; LMPTP block: 0; SUMO1 PPI mod: -4

How did CCC(=O)NN1CCc2cc3ccc(C)cc3nc21 do in these assays?
DNMT1 block: 0; STEP block: 0; Scp1 inh: -9; LMPTP block: -1; SUMO1 PPI mod: -5

How did COc1cccc(CCC(=O)N2CCC(n3nccc3NC(=O)CC(C)C)CC2)c1 do in these assays?
DNMT1 block: -4; STEP block: -2; Scp1 inh: -5; LMPTP block: 1; SUMO1 PPI mod: 102*

How did Cc1ccc(NC(=O)C(C)Sc2nnc3ccccn23)cc1 (stereo not drawn) do in these assays?
DNMT1 block: -1; STEP block: -1; Scp1 inh: 2; LMPTP block: 0; SUMO1 PPI mod: -1

How did Cc1nn(C)c(C)c1N1C(=O)c2cccc3c(Br)ccc(c23)C1=O do in these assays?
DNMT1 block: 4; STEP block: 1; Scp1 inh: 1; LMPTP block: -1; SUMO1 PPI mod: -28

How did O=[N+]([O-])c1cccc2c(S(=O)(=O)N3CCOCC3)cccc12 do in these assays?
DNMT1 block: 14; STEP block: 59*; Scp1 inh: 32; LMPTP block: 21; SUMO1 PPI mod: -25

Results for O=c1c2cc(Br)ccc2nc(-c2ccc(Cl)cc2)n1O ?
DNMT1 block: 0; STEP block: 96*; Scp1 inh: 65*; LMPTP block: 51*; SUMO1 PPI mod: 1

Results for Cc1cc(C)c2c(c1)NC(C(=O)O)C1CC=CC21 (stereo not drawn) ?
DNMT1 block: 76*; STEP block: 36; Scp1 inh: 72*; LMPTP block: 43; SUMO1 PPI mod: 42*

What do the screens show for `CC(C)CC1=C/C(=C/c2ccc(-c3ccccc3)o2)C(=O)O1`?
DNMT1 block: 92*; STEP block: 4; Scp1 inh: 15; LMPTP block: 4; SUMO1 PPI mod: 14

What do the screens show for `CC(Sc1nnc(CN2CCCC2)n1Cc1ccccc1)C(=O)Nc1ccc(F)c(F)c1F` (stereo not drawn)?
DNMT1 block: -24; STEP block: 0; Scp1 inh: 0; LMPTP block: 0; SUMO1 PPI mod: -2

How did CCc1ccc2[nH]c3nc(N/N=C/c4ccc(O)cc4O)nnc3c2c1 do in these assays?
DNMT1 block: 62*; STEP block: 1; Scp1 inh: -3; LMPTP block: 1; SUMO1 PPI mod: 11

What do the screens show for `CCOc1ccccc1-c1c2cc(O)c(=O)cc-2oc2cc(O)c(O)cc12`?
DNMT1 block: active; STEP block: -310; Scp1 inh: 33; LMPTP block: 66*; SUMO1 PPI mod: -19

What do the screens show for `COc1ccc(N2Cc3ccccc3C2=O)cc1`?
DNMT1 block: 0; STEP block: 2; Scp1 inh: -2; LMPTP block: -1; SUMO1 PPI mod: 0

Results for Cc1csc2c(=O)sc(NC(=O)c3ccc(F)cc3)nc12 ?
DNMT1 block: 8; STEP block: 0; Scp1 inh: 0; LMPTP block: -2; SUMO1 PPI mod: 4

Results for COc1ccc(/C=N/NC(=O)c2ccc(COCC(F)(F)C(F)F)cc2)cc1 ?
DNMT1 block: 0; STEP block: -1; Scp1 inh: -1; LMPTP block: -2; SUMO1 PPI mod: 2

What do the screens show for `NC(CSC(c1ccccc1)(c1ccccc1)c1ccc2c(c1)OCO2)C(=O)O` (stereo not drawn)?
DNMT1 block: 51*; STEP block: 4; LMPTP block: 2; SUMO1 PPI mod: 5

Results for COc1ccc(NS(=O)(=O)c2cccc(C(=O)NN=Cc3ccc(O)c(OC)c3)c2)cc1 ?
DNMT1 block: -3; STEP block: -1; Scp1 inh: -12; LMPTP block: 2; SUMO1 PPI mod: 63*

How did Fc1ccc(-[n+]2nc(Nc3ccccc3)sc2-c2c3ccccc3cc3ccccc23)cc1 do in these assays?
DNMT1 block: -2; STEP block: 6; Scp1 inh: 14; LMPTP block: 67*; SUMO1 PPI mod: -9

What do the screens show for `N#Cc1c(NC(=O)CSc2nnc(-c3ccccc3)o2)sc2c1CCCC2`?
DNMT1 block: 3; STEP block: -1; Scp1 inh: 3; LMPTP block: 77*; SUMO1 PPI mod: 0

How did COc1ccccc1NC(=O)Cc1nnc(SCC(=O)c2ccccc2)n1C do in these assays?
DNMT1 block: -2; STEP block: 4; Scp1 inh: -3; LMPTP block: -1; SUMO1 PPI mod: 3

Results for COc1cccc(CNc2nc3cc(-c4cccc(C(F)(F)F)c4)sc3c(=O)n2C)c1 ?
DNMT1 block: -2; STEP block: 0; LMPTP block: 3; SUMO1 PPI mod: -7

How did CC(C)Cc1ccc(C(C)CC2=CCC(CN(C)C)C2=O)cc1 (stereo not drawn) do in these assays?
DNMT1 block: 44; STEP block: 4; Scp1 inh: -8; LMPTP block: 1; SUMO1 PPI mod: 21

What do the screens show for `COC(=O)c1ccccc1NC(=O)CN1CCC(n2nnc3cc(F)ccc32)CC1`?
DNMT1 block: 6; STEP block: 3; Scp1 inh: -1; LMPTP block: -1; SUMO1 PPI mod: -2
